Screens from PubChem BioAssay.
The list is not random: actives were taken first. Their share in the collection is about 3.1%.
RBBP9 inhibitor – blocks human serine hydrolase RBBP9 | O75884 | recombinant RBBP9, FP-Rh probe fluorescence polarization | AID 1515 | actives 0.2% (n = 220,000) | inhibition, % at 7.94 µM;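 active = inhibition above the campaign mean of all tested compounds plus 3 SD, cut at about 14% in these data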;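 also: plate controls were DMSO wells with RBBP9 for no effect and wells lacking RBBP9 protein for full effect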
Target sequence (O75884 whole entry, looked up): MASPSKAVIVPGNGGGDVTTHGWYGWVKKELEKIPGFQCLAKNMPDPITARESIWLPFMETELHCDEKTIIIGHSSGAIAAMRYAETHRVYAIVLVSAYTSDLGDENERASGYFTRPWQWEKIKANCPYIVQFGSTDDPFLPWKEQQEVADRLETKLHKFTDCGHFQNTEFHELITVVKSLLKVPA
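Assay system: recombinant human RBBP9; Reagent: Serine-hydrolase probe FP-Rh, 375 nM pre-mixing; Doses: 7.94 µM single dose, 0.794% DMSO; Incubation: 30 min then 45 min, 25 °C; Detection: fluorescence polarization (mP), excitation 525 nm, emission 598 nm; Evaluation: percent inhibition from mP, scaled between DMSO and no-protein wells.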
LEDGF integ inh – blocks HIV-1 LEDGF/p75-dependent DNA integration; TR-FRET IN-LEDGF/p75 DNA integration, Eu/Cy5; inhibition, % at 3.7 µM; actives 0.64% (n = 370,000);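 active = inhibition above the screen-wide mean plus 3 SD, cut at about 13% in these data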;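 also: signal is the Cy5 over europium emission ratio at 671 and 618 nm; 0% = plate median of compound wells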
ABHD5-PLIN5 inh – ABHD5-PLIN5 protein interaction inhibition. Q00G26+Q8WTS1. Split G. princeps luciferase complementation, luminescence, 4 h. inhibition, % at 4 µM. actives 0.78% (n = 360,000);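 active = inhibition above the mean inhibition across every tested compound plus 3 SD, cut at about 22% in these data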;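 also: 0% = DMSO only wells and the 100% control is not disclosed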
MBD2 inh – inhibitors of human MBD2 binding to methylated oligonucleotide. TR-FRET. inhibition, % at 4.4 µM. actives 0.31% (n = 370,000). AID 686964; in the data active = inhibition above about 13%
Target sequence (Q9UBB5 whole entry, looked up): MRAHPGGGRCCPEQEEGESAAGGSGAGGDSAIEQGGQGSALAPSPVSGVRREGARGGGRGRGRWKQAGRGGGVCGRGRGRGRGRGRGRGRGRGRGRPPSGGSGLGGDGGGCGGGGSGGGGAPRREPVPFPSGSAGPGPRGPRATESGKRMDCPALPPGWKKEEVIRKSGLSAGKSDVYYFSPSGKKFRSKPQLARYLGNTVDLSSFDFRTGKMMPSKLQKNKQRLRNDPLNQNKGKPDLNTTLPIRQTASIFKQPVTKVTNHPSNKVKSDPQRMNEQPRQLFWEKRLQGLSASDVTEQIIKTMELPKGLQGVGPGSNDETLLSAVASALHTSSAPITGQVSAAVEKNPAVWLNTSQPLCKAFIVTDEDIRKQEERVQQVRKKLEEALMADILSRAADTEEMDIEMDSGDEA
PRMT1 inh – PRMT1 (human) inhibition, primary screen | Q99873 | inhibition, % at 2.79 µM | recombinant PRMT1, activity-based probe fluorescence polarization | actives 1.3% (n = 370,000) | AID 652257;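 active = inhibition above about 21% made by adding two undisclosed values, limit read from the data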
UHRF1 MBD2 ctr – blocks human UHRF1 binding to methylated DNA; Q96T88; inhibition, % at 4.4 µM; AID 687016; actives 0.75% (n = 370,000); UHRF1 binding to methylated oligo, TR-FRET; in the data active = inhibition above about 21%;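 also: UHRF1 SRA domain binding a hemimethylated CpG hairpin DNA probe; 0% = median of test compound wells and 100% = reference inhibitor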
ABHD5 PLIN5 conf – ABHD5-PLIN5 interaction inhibition, confirmed; shares compounds with ABHD5-PLIN5 inh; biochemical ABHD5-PLIN5 interaction, luminescence; inhibition, % at 4 µM; actives 67% (n = 2,200); AID 651612; in the data active = inhibition above about 23%;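 also: 0% = DMSO vehicle wells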
HNF4 split-luc – active in HNF4 split-luciferase counter-screen for ABHD5-PLIN5 inhibitors; shares compounds with ABHD5-PLIN5 inh; HNF4 dimerization, luminescence, biochemical; inhibition, % at 4 µM; actives 77% (n = 2,200); AID 651674;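 active = mean inhibition across replicate wells exceeding the computed hit threshold, cut at about 13% in these data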;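 also: light from luciferase halves that rejoin when HNF4 fusion proteins dimerize; 0% = DMSO only wells and the 100% control is not given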
* hit, by the source's call; . = not tested or not shown.

SMILES	RBBP9 inhibitor	LEDGF integ inh	ABHD5-PLIN5 inh	MBD2 inh	PRMT1 inh	UHRF1 MBD2 ctr	ABHD5 PLIN5 conf	HNF4 split-luc
CC(=O)OCCCN1CCC2(CCCCC2)C1=O	.	-2	.	-2	1	-3	.	.
O=C(OCc1cn(Cc2cccc(F)c2)nn1)N1CCOCC1	.	-4	.	1	0	7	.	.
CCOC(=O)c1ccc2ncc(C(=O)OCC)c(NCc3ccco3)c2c1	-1	4	9	-7	1	3	.	.
Cc1ccc(/C=C/C(=O)N2CC(=O)Nc3ccccc32)o1	-6	2	25*	2	15	-4	20	30*
C(=C\c1ccccc1)/CSc1nnc(-c2ccccn2)n1Cc1ccco1	-9	1	34*	2	4	2	21	44*
CCc1ccc(CCNC(=O)OCCCN2CCC3(CCC(C)CC3)C2=O)cc1 (configuration not stated)	.	-2	.	-7	-1	0	.	.
O=c1[nH]c(C2CCN(S(=O)(=O)c3ccc(S(=O)(=O)NC4CC4)cc3)CC2)nc2c1nnn2Cc1ccc(F)cc1	.	3	28*	-4	4	2	48*	3
CN(C(=O)c1cccc(NC(=O)Cc2ccc(NC(=O)C3CCN(C(=O)CCc4ccccc4)CC3)cc2)c1)C1CCCC1	.	5	.	-5	-9	-2	.	.
O=C1/C(=C/c2ccccc2)CCc2ccc(Cl)nc21	.	-6	76*	2	3	-4	91*	74*
CCOc1ccc(/C=C/[N+](=O)[O-])c2ccccc12	-1	.	79*	.	.	.	103*	108*
O=C(N[C@H](Cc1ccccc1)C(=O)N1CCN(c2ncccn2)CC1)[C@H]1O[C@@H](n2ccc(=O)[nH]c2=O)[C@H](O)[C@@H]1O	.	4	.	-1	0	-2	.	.
COC(=O)[C@]12C[C@H](CC(=O)N3CCCCC3)C(=O)N(CCc3ccc(OC)c(OC)c3)C1=C[C@H](COCc1ccccc1)O[C@@H]2C	.	0	.	-5	0	-2	.	.
Cn1cnnc1Sc1ccc(/C=C/C(=O)c2ccc(O)cc2)cc1[N+](=O)[O-]	-13	-7	64*	3	3	2	87*	87*
O=C(CC(Nc1ccc(F)cc1)C(=O)O)c1ccccc1 (configuration not stated)	-6	-1	43*	-3	18	-1	38*	89*
C#CCNC(=O)C[C@H]1C[C@@]2(C(=O)OC)C(=C[C@H](C(C)(C)C)O[C@@H]2C)N(Cc2ccc3c(c2)OCO3)C1=O	.	-2	.	0	-1	-1	.	.
O=C(NCCc1ccc(Cl)cc1)c1ccc2c(c1)ncn2C1CCCCC1	.	-3	.	2	8	2	.	.
C(#Cc1ccccc1)C[N+]1(CC#Cc2cccc3ccccc23)CCCC1	-5	6	27*	1	1	1	11	3
CCc1c(O)nc(SCC(=O)Nc2c(C)cccc2C)n(-c2ccc(F)cc2)c1=O	.	4	-2	5	14	0	.	.
CC(C)(C)NC(=O)C(c1ccncc1)N(Cc1ccco1)C(=O)c1ccc(-c2ccccc2)[nH]1 (configuration not stated)	-1	-2	30*	-1	3	-3	31*	44*
COC(CNC(=O)[C@H](Cc1ccccc1)NC1(C(=O)NC2CCCCC2)CCCC1)OC	.	6	.	4	-2	5	.	.
CCCSc1nc(NCc2ccco2)c2c3c(sc2n1)COC(C)(C)C3	3	1	28*	-6	3	0	7	5
O=C(C=Cc1ccccc1)c1ccc([N+](=O)[O-])cc1	.	1	67*	1	-1	0	95*	91*
C=C1CCc2c([nH]c3ccc(OCC(C)C)cc23)C1=O	.	-6	42*	-5	6	1	90*	73*
CC(C)(C)OC(=O)NCCc1nnc(S(=O)(=O)Cc2ccc(Cl)cc2Cl)o1	-11	-1	26*	3	15	1	39*	74*
CN1/C(=C\C(=O)c2cccnc2)C(C)(C)c2ccccc21	-1	0	-3	-4	0	2	.	.
SMILES	RBBP9 inhibitor	LEDGF integ inh	ABHD5-PLIN5 inh	MBD2 inh	PRMT1 inh	UHRF1 MBD2 ctr	ABHD5 PLIN5 conf	HNF4 split-luc
CCN(CC)C(=O)[C@H]1C[C@@H]2[C@H](C[C@@H](c3ccccc3)[C@H]1C)N(c1ccc(F)cc1)C(=O)N2CCCOc1ccccc1	.	3	.	2	-2	1	.	.
O=[N+]([O-])c1ccc(N=Nc2ncc[nH]2)cc1	.	2	30*	1	-2	-7	57*	52*
CC(C)N(C(C)C)S(=O)(=O)c1ccc(N2CCc3ccccc3C2)nc1	.	-6	39*	-4	0	2	30*	26*
O=C(/C(=C/O)N=Nc1ccc(Cl)cc1)c1ccncc1	-7	3	38*	-6	-1	-5	38*	-7
COC1C(O)CCC2(CO2)C1C1(C)OC1CC=C(C)C (configuration not stated)	.	-1	.	0	2	-1	.	.
CCOC(=O)C(C(=O)OCC)C(Nc1ccc(Br)cc1)c1ccccc1 (configuration not stated)	-1	0	26*	0	1	0	11	52*
COc1cccc(C2CC(c3ccccc3Cl)Nc3nc(N)nn32)c1 (configuration not stated)	7	-3	23*	-1	1	3	7	2
O=C(C=Cc1ccco1)c1ccc([N+](=O)[O-])cc1	.	10	35*	8	23*	6	47*	42*
COc1ccc(-n2cc(CNC3CCN(C)CC3)c(-c3cccc(F)c3)n2)cc1	-4	0	32*	-2	-6	1	19	11
COc1cc(-c2nnc(COC(=O)c3cc(C)no3)o2)cc(OC)c1OC	.	-1	13	3	8	-1	.	.
